Active and inactive are the calls of the source. No cut-off for these calls is given here.
What was measured:
SW-620 = assay: Cell cycle arrest in human SW620 cells assessed as accumulation at S-phase at 75 uM after 48 hrs by propidium iodide staining based flow cytometry (reference value: 43.72%); assay type: functional
[1] = molecular target: Mitogen-activated protein kinase 9 (Homo sapiens, UniProt P45984); assay: Binding affinity to full length human JNK2 (M1 to Q382 residues) expressed in mammalian expression system by KINOMEscan assay
[2] = molecular target: T1, High affinity nerve growth factor receptor (Homo sapiens, UniProt P04629); assay: Inhibition of human TRKA (G475 to G790 residues) expressed in mammalian expression system assessed as residual activity at 5 uM by KINOMEscan assay relative to control
HT-29 [3] = assay: Inhibition of PI3K/AKT signaling pathway in human HT-29 cells assessed as reduction in mTOR phosphorylation up to 75 uM after 48 hrs by Western blot analysis; assay type: cell-based
[4] = molecular target: Mast/stem cell growth factor receptor Kit (Homo sapiens, UniProt P10721, D816V); assay: Binding affinity to human KIT (I571 to D952 residues) D816V mutant expressed in bacterial expression system by KINOMEscan assay
[5] = molecular target: Protein kinase C epsilon type (Homo sapiens) (UniProt Q02156); assay: Inhibition of human PRKCE (A378 to P737 residues) expressed in mammalian expression system assessed as residual activity at 5 uM by KINOMEscan assay relative to control
HT-29 [6] = assay: Cell cycle arrest in human HT-29 cells assessed as accumulation at G1-phase at 50 uM after 48 hrs by propidium iodide staining based flow cytometry (reference value: 41.86%); assay type: functional
[7] = molecular target: T2, Proto-oncogene tyrosine-protein kinase Src (Homo sapiens, UniProt P12931); assay: Inhibition of human SRC (L240 to L536 residues) expressed in bacterial expression system assessed as residual activity at 5 uM by KINOMEscan assay relative to control
T2 sequence (P12931 2-536 limits assumed): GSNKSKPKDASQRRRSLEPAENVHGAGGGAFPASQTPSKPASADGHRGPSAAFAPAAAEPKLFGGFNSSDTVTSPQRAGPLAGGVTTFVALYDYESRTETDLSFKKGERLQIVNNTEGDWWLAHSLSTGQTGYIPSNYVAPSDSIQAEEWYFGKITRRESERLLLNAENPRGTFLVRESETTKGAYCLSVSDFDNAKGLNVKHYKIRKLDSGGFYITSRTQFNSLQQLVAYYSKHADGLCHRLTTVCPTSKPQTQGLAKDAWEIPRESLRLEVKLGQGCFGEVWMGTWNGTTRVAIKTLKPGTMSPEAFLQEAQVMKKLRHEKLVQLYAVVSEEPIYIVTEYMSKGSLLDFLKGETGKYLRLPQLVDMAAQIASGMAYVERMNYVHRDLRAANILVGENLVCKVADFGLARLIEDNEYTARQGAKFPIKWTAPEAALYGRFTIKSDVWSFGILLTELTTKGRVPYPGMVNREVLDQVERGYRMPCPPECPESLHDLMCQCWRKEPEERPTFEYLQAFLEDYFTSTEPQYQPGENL

[8] = molecular target: T1, High affinity nerve growth factor receptor; assay: Binding affinity to human TRKA (G475 to G790 residues) expressed in mammalian expression system by KINOMEscan assay
[9] = molecular target: T2, Proto-oncogene tyrosine-protein kinase Src; assay: Binding affinity to human SRC (L240 to L536 residues) expressed in bacterial expression system by KINOMEscan assay
[10] = molecular target: Receptor-type tyrosine-protein kinase FLT3 (Homo sapiens, UniProt P36888); assay: Binding affinity to human FLT3 (V592 to Y969 residues) expressed in bacterial expression system by KINOMEscan assay
Sequence of Receptor-type tyrosine-protein kinase FLT3 (P36888 whole entry, the tested form may be a part): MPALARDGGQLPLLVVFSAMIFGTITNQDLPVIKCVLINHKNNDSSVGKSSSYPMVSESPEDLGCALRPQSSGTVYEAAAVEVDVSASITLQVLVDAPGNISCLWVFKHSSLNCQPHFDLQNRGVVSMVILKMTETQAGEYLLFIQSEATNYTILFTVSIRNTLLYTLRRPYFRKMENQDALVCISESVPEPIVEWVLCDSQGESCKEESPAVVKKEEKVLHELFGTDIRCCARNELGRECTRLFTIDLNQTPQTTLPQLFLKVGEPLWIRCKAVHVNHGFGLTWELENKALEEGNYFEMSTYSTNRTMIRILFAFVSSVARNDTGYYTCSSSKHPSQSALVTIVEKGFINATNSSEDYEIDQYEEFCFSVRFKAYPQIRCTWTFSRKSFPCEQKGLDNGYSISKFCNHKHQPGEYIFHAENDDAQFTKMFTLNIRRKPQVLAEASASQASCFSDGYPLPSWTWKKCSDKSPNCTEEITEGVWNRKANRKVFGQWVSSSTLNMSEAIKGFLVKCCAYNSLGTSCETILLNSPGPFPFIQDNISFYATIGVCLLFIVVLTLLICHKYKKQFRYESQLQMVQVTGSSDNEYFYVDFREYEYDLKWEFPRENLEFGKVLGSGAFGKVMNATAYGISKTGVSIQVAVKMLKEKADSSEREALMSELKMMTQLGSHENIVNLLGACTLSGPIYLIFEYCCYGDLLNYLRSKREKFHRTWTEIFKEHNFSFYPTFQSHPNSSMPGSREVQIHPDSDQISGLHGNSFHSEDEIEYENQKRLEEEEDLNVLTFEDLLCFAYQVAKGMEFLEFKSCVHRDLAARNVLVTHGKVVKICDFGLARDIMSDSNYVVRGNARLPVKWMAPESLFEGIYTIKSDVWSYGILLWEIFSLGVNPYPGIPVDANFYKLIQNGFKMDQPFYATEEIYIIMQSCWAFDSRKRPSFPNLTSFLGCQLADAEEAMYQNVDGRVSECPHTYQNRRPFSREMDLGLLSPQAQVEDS

[11] = molecular target: Serine/threonine-protein kinase pim-3 (Homo sapiens, UniProt Q86V86); assay: Binding affinity to human PIM3 (G16 to A317 residues) expressed in bacterial expression system by KINOMEscan assay
[12] = molecular target: Tyrosine-protein kinase ABL1 (Homo sapiens, UniProt P00519); assay: Binding affinity to human phosphorylated ABL1 (S229 to K512 residues) expressed in mammalian expression system by KINOMEscan assay
HT-29 [13] = assay: Effect on total AKT expression in human HT-29 cells up to 75 uM after 48 hrs by Western blot analysis; assay type: ADME, cell-based; settings: ht-29, 48 h
Outline: (§1)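 HT29 or SW620 cells were treated at 0, 25, 50 and 75 μM for 48 h and lysed in RIPA with protease and phosphatase inhibitors. Protein was quantified by BCA. 50 μg lysate was run on 8–15% SDS-PAGE and transferred to PVDF. Blocking was 5% BSA/TBST for 2 h; primary antibodies were applied overnight at 4 °C, then HRP secondary 1 h at room temperature.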

[14] = molecular target: Mitogen-activated protein kinase kinase kinase 4 (Homo sapiens, UniProt Q9Y6R4); assay: Inhibition of human MAP3K4 (G1319 to E1608 residues) expressed in bacterial expression system assessed as residual activity at 5 uM by KINOMEscan assay relative to control
Sequence of Mitogen-activated protein kinase kinase kinase 4 (Q9Y6R4 whole entry, the tested form may be a part): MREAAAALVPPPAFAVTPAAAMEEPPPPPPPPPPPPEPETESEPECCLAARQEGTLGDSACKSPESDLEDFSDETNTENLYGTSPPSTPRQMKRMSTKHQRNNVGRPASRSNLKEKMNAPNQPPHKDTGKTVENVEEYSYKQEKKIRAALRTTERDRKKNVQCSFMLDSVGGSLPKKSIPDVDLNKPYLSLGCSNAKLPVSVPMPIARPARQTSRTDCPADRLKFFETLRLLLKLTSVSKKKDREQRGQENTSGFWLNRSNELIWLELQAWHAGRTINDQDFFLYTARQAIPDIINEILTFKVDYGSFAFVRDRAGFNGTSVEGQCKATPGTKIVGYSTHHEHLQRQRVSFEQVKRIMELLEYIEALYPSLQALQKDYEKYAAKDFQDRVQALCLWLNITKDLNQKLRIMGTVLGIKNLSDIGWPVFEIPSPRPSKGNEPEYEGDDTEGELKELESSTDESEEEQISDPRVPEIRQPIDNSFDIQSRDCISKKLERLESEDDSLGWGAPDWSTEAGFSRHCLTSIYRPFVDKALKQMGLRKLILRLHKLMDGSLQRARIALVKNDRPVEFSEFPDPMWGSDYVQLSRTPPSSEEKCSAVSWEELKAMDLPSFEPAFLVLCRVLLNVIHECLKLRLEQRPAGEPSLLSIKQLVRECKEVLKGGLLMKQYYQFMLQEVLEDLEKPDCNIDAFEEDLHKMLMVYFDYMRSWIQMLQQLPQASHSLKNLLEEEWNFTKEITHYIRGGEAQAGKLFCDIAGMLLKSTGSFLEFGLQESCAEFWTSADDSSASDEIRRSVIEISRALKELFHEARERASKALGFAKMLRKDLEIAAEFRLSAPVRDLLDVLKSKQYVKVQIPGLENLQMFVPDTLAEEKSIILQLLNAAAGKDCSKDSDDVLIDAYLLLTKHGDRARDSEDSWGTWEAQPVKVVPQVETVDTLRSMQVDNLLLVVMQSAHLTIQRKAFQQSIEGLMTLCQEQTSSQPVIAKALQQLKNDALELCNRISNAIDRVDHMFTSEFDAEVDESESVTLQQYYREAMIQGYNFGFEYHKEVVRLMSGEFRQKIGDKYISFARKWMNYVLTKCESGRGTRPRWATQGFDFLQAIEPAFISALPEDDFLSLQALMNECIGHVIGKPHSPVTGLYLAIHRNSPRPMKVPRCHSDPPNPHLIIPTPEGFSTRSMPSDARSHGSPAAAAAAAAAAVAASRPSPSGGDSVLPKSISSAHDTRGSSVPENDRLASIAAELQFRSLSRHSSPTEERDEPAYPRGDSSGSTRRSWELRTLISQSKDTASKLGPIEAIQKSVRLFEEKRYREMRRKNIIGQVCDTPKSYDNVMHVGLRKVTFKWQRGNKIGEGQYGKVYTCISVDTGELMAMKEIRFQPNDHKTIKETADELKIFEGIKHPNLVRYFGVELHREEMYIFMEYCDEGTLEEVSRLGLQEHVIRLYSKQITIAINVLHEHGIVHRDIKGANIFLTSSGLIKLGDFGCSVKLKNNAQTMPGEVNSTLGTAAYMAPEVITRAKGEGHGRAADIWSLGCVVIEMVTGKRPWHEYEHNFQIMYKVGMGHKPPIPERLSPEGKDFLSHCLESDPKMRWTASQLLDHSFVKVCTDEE

[15] = molecular target: MAP/microtubule affinity-regulating kinase 3 (Homo sapiens, UniProt P27448); assay: Inhibition of full length human MARK3 (M1 to L729 residues) expressed in bacterial expression system assessed as residual activity at 5 uM by KINOMEscan assay relative to control
HT-29 [16] = assay: Induction of apoptosis in human HT-29 cells assessed as early apoptotic cells at 50 uM after 48 hrs by Annexin-V-FITC/propidium iodide staining based flow cytometry (reference value: 1%); assay type: functional
[17] = molecular target: RAC-beta serine/threonine-protein kinase (Homo sapiens, UniProt P31751); assay: Inhibition of human AKT2 expressed in bacterial expression system assessed as residual activity at 5 uM by KINOMEscan assay relative to control
HT-29 [18] = assay: Induction of apoptosis in human HT-29 cells assessed as reduction in MCL1 expression after 48 hrs by Western blot analysis; assay type: functional, cell-based; outline: as §1
[19] = molecular target: Cyclin-dependent kinase 16 (Homo sapiens, UniProt Q00536); assay: Inhibition of human PCTK1 (G160 to A474 residues) expressed in mammalian expression system assessed as residual activity at 5 uM by KINOMEscan assay relative to control
[20] = molecular target: Tyrosine-protein kinase JAK2 (Homo sapiens, UniProt O60674); assay: Binding affinity to human JAK2 JH1 catalytic domain (A829 to G1132 residues) expressed in mammalian expression system by KINOMEscan assay
[21] = molecular target: Vascular endothelial growth factor receptor 2 (Homo sapiens, UniProt P35968); assay: Binding affinity to human VEGFR2 (R787 to P1253 residues) expressed in mammalian expression system by KINOMEscan assay
[22] = molecular target: Bone morphogenetic protein receptor type-2 (Homo sapiens) (UniProt Q13873); assay: Inhibition of human BMPR2 (R179 to Q526 residues) expressed in mammalian expression system assessed as residual activity at 5 uM by KINOMEscan assay relative to control
HT-29 [23] = assay: Induction of apoptosis in human HT-29 cells assessed as late apoptotic cells at 50 uM after 48 hrs by Annexin-V-FITC/propidium iodide staining based flow cytometry (reference value: 4.1%); assay type: functional
[24] = test system: Tyrosine-protein kinase ABL1 (Homo sapiens), P00519 [E255K]; assay: Inhibition of human phosphorylated ABL1 E255K mutant (S229 to K512 residues) expressed in mammalian expression system assessed as residual activity at 5 uM by KINOMEscan assay relative to control
[25] = molecular target: Serine/threonine-protein kinase PLK1 (Homo sapiens, UniProt P53350); assay: Inhibition of human PLK1 (A33 to F325 residues) expressed in mammalian expression system assessed as residual activity at 5 uM by KINOMEscan assay relative to control
[26] = molecular target: Tyrosine-protein kinase ABL1 (Homo sapiens, UniProt P00519, T315I); assay: Binding affinity to human phosphorylated ABL1 T315I mutant (S229 to K512 residues) expressed in mammalian expression system by KINOMEscan assay
[27] = molecular target: Mitogen-activated protein kinase 11 (Homo sapiens, UniProt Q15759); assay: Inhibition of full length human p38beta (M1 to Q364 residues) expressed in bacterial expression system assessed as residual activity at 5 uM by KINOMEscan assay relative to control
[28] = molecular target: Receptor tyrosine-protein kinase erbB-4 (Homo sapiens, UniProt Q15303); assay: Binding affinity to human ERBB4 (L690 to K994 residues) expressed in bacterial expression system by KINOMEscan assay
Sequence of Receptor tyrosine-protein kinase erbB-4 (Q15303 whole entry, the tested form may be a part): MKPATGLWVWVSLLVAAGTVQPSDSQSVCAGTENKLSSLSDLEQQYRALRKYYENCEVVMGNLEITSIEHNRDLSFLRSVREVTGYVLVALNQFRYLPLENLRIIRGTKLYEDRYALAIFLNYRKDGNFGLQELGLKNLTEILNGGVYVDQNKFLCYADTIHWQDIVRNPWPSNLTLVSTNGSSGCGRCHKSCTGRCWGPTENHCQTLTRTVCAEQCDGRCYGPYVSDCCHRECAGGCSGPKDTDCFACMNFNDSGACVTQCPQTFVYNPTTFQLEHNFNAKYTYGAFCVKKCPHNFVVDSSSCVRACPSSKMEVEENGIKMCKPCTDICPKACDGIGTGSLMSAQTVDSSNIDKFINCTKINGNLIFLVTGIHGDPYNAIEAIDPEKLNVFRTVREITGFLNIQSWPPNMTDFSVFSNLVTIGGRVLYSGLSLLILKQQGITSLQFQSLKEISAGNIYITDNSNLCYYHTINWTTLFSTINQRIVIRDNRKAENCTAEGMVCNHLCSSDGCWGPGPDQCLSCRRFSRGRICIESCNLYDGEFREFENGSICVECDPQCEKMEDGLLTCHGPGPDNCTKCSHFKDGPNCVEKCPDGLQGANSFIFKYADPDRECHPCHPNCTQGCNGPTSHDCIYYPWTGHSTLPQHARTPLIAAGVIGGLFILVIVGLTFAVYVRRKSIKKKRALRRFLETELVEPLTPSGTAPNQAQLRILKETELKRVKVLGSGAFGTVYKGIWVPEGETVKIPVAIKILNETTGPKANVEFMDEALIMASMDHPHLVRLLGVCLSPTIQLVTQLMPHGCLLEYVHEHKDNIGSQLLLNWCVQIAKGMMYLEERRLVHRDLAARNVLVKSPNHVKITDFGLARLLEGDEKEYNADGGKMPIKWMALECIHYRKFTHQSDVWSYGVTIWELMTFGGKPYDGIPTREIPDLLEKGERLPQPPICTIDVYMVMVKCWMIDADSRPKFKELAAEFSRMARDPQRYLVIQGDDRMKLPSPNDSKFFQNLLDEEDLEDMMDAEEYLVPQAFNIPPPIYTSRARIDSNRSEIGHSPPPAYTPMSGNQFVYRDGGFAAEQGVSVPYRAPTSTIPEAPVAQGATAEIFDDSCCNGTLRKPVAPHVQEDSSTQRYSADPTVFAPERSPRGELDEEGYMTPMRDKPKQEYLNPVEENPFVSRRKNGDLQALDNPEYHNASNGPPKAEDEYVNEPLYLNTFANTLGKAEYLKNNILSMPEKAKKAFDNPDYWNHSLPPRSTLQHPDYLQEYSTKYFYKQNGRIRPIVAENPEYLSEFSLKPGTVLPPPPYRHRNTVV

## CC(C)CN(C(=O)c1cccnc1)c1c2ccccc2c(=O)n2c1[nH]c1ccccc12
SW-620
  Activity: 38.82%
[1]
  Kd: ≥ 5 µM
[2]
  Activity: 84%
HT-29 [3]
  inhibition: Active
[4]
  Kd: ≥ 5 µM
[5]
  Activity: 100%
HT-29 [6]
  Activity: 42.2%
[7]
  Activity: 100%
[8]
  Kd: ≥ 5 µM
[9]
  Kd: ≥ 5 µM
[10]
  Kd: ≥ 5 µM
[11]
  Kd: ≥ 5 µM
[12]
  Kd: ≥ 5 µM
HT-29 [13]
  Activity: Non-Toxic
[14]
  Activity: 91%
[15]
  Activity: 94%
HT-29 [16]
  Activity: 1.7%
[17]
  Activity: 100%
HT-29 [18]
  Activity: Dose-dependent effect
[19]
  Activity: 95%
[20]
  Kd: ≥ 5 µM
[21]
  Kd: ≥ 5 µM
[22]
  Activity: 100%
HT-29 [23]
  Activity: 13.7%
[24]
  Activity: 69%
[25]
  Activity: 100%
[26]
  Kd: ≥ 5 µM
[27]
  Activity: 100%
[28]
  Kd: ≥ 5 µM

— ChEMBL document CHEMBL4229410, “Facile construction of fused benzimidazole-isoquinolinones that induce cell-cycle arrest and apoptosis in colorectal cancer cells” (Bioorg Med Chem, 2018)
